High-throughput results deposited in PubChem by Broad Institute.
Vif inh – inhibitors of HIV Vif; hit rate 0.35% among 340,000; AID 602346; inhibition, % at 7.49 µM; HEK293T cells, Vif self-association by quenched fluorescence, imaging, 24 h; in the data active = inhibition above about 50%, passing the limit was not always enough
SR-BI HDL uptake – inhibitors of mouse SR-BI mediated HDL lipid uptake | ldlA[mSR-BI] CHO cells, DiI-HDL uptake fluorescence, 3 h | hit rate 0.96% among 320,000 | inhibition, % at 12.5 µM | Q61009;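 active = mean replicate inhibition of at least 70% and a set share of replicates each scoring 70 or more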;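 also: 0% = median of neutral control wells and 100% = median of positive control wells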
Target sequence (Q61009 whole entry, looked up): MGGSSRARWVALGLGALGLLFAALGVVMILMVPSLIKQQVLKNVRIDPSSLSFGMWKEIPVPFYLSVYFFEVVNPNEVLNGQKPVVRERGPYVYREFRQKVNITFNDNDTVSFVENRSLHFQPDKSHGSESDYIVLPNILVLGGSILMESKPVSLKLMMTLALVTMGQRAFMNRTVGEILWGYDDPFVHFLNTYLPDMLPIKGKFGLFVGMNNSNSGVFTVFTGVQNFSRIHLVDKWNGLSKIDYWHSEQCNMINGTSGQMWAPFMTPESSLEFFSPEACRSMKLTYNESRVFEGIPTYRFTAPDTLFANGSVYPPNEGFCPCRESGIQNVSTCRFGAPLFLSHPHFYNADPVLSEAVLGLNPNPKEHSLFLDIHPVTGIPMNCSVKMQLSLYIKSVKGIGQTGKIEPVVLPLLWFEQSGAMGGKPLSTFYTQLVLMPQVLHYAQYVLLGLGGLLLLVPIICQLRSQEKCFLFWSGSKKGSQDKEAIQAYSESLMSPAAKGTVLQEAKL
C2C12 statin – suppression of simvastatin myotoxicity | C2C12 myotubes + simvastatin, ATP luminescence, 48 h; scaled: DMSO 0, geranylgeraniol control 100 | rescue of ATP level, % at 7.49 µM | hit rate 0.78% among 330,000 | AID 602340;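 active = mean ATP rescue above about 67%, or every replicate alone reaching that limit, limit read from the data, passing the limit was not always enough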;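 also: myotubes were challenged with 10 µM simvastatin during compound exposure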
SR-BI uptake up – SR-BI HDL lipid transfer activation. CHO ldlA[mSR-BI] cells, DiI-HDL uptake fluorescence, 3 h; 100 = double the neutral-control signal. activation, % at 12.5 µM. hit rate 0.096% among 320,000. AID 504775;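 active = mean replicate activation of at least 60% and every replicate at or above 60%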;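 also: 0% = median plate neutral-control signal and 100% = twice that signal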
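Test system: SR-BI-overexpressing, LDLR-lacking CHO cells; Medium: Ham's F12 with 0.5% BSA, HEPES 25 mM, pH 7.4; Schedule: 3 h, 37 °C; Technique: bottom-read fluorescence, 550/595 nm.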
Active calls of the source: *; x = not tested or not shown; + = active, no number. Shown are actives, neighbours in structure and some others; about 1.7% of the full set was active somewhere.

SMILES	Vif inh	SR-BI HDL uptake	C2C12 statin	SR-BI uptake up
COc1cc([N+](=O)[O-])cc(/C=N/NC(=O)c2cc(-c3ccccc3)nc3ccccc23)c1O	-10	117*	x	-117
O=[N+]([O-])c1cc([N+](=O)[O-])c2c(=Nc3ccccc3)n(-c3ccccc3)n(O)c2c1	0	75*	x	-75
O=C(Cc1ccccc1)Nc1ccc2c(c1)C(=O)N(CC1CCCO1)C2=O (configuration not stated)	50*	-7	x	7
C[C@@H]1CCCCO[C@@H](CN(C)C(=O)Nc2ccc(F)cc2)[C@@H](C)CN([C@H](C)CO)C(=O)c2cc(NS(=O)(=O)c3cccs3)ccc2O1	x	x	7	x
CCCCn1cnc2c(sc3nc4c(cc32)CSC(C)(C)C4)c1=O	-3	29	6	-29
COc1ccc2ccccc2c1/C=N/NC(=O)c1nnn(-c2nonc2N)c1C(C)C	-1	77*	-1	-77
Cc1ccc(S(=O)(=O)Nc2ccc3c(c2)CC(=O)N([C@@H](C)CO)C[C@H](C)[C@@H](CN(C)Cc2ccc(C(F)(F)F)cc2)O3)cc1	x	x	40	x
O=[N+]([O-])c1ccc(-c2c(-c3ccccc3)ncc3cc(F)ccc23)cc1	3	86*	-4	-86
COc1ccc(C(OC(=O)c2ccco2)C(=O)NC2CCCCC2)cc1OC (configuration not stated)	7	-336	-5	336*
COc1ccc(CC(=O)Nc2cc(C)on2)cc1	13	3	137*	-3
C[C@H]1CN([C@@H](C)CO)C(=O)Cc2cc(NC(=O)Cc3cn(C)c4ccccc34)ccc2O[C@@H]1CN(C)Cc1ccc(-c2ccccc2)cc1	x	x	60	x
O=C(Nc1ccc2c(c1)nc1n2CCSC1)c1ccccc1	4	14	-22	-14
C/C(=N\N1C(=O)c2ccccc2NC1c1ccco1)c1ccccc1O (configuration not stated)	5	-86	x	86*
Cc1sc2nc(SCC(=O)NCc3ccco3)n(Cc3ccccc3)c(=O)c2c1C	10	-16	114*	16
COc1c(Br)cc(Br)cc1/C=C1/C(=O)N=C(N)N1C	96*	18	1	-18
O=C(C[C@H]1CC[C@@H](NC(=O)c2cccc(F)c2)[C@H](CO)O1)NCc1ccc(Oc2ccccc2)cc1	x	x	19	x
Oc1cccc2c3c(oc12)CCCC3	70*	x	1	x
C[C@@H]1CN([C@@H](C)CO)C(=O)Cc2cc(NC(=O)Cn3cnnn3)ccc2O[C@H]1CN(C)Cc1ccc(-c2ccccc2)cc1	x	x	8	x
COc1cc(C(=O)Nc2ccc(N3CCN(C(=O)c4ccc(C)cc4)CC3)cc2)cc(OC)c1OC	-6	76*	-20	x
Cc1ccccc1-c1cnc2c(c1)C(=O)N([C@H](C)CO)C[C@@H](C)[C@@H](CN(C)C(=O)CN(C)C)O2	x	x	6	x
Cc1ccccc1Nc1c([N+](=O)[O-])ccc2c1=NC1(CCCCC1)N=2	-4	83*	x	-83
Cc1ccc(-c2nnn(CC(=O)N(CCCO)C(C(=O)NC3CCCC3)c3ccc(Cl)cc3)n2)o1 (configuration not stated)	-5	16	80*	-16
O=C(c1ccccc1)N1C[C@@H]2[C@H](c3ccccc31)[C@H](CO)N2C(=O)Nc1ccccc1Cl	x	x	54	x
O=C1CCCC2=C1C(c1ccco1)Nc1ccc3ccccc3c12 (configuration not stated)	-9	10	95*	-10
Cc1nc2cccc(C(=O)Oc3ccc([N+](=O)[O-])cc3)c2o1	-6	-16	x	16
SMILES	Vif inh	SR-BI HDL uptake	C2C12 statin	SR-BI uptake up
C[C@H]1CN([C@@H](C)CO)C(=O)c2cccc(N(C)C)c2O[C@H]1CN(C)C(=O)Nc1ccc2c(c1)OCO2	x	x	7	x
O=C(C[C@@H]1CC[C@H]2[C@@H](COC[C@H](O)CN2C(=O)Nc2cccc(Cl)c2)O1)N1CCCCC1	x	x	-23	x
COc1cc([C@@H]2c3cc4c(cc3[C@H](O)[C@H]3COC(=O)[C@H]23)OCO4)cc(OC)c1OC	+	0	-45	0
O=C(CCN1CCOCC1)c1ccccc1	2	-14	0	14
O=c1cc(-c2ccc(O)cc2)oc2ccccc12	2	23	24	-23
COc1cc(NC(=O)Cc2cccs2)ccc1-n1cnnn1	-10	1	94*	-1
Oc1cccc(Nc2nc(-c3ccccc3)nc3ccccc23)c1	x	72*	-38	-72
COc1ccc2ccccc2c1/C=N/NC(=S)Nc1cc(S(=O)(=O)N2CCOCC2)ccc1N1CCOCC1	-15	-17	x	17
C[C@@H]1CN([C@H](C)CO)S(=O)(=O)c2ccc(Br)cc2O[C@H]1CN(C)S(=O)(=O)c1ccc(F)cc1	x	x	22	x
COc1cc(/C=C2/C(=N)N3OC(C)=CC3=NC2=O)ccc1OCCOc1ccc(C)cc1	3	25	11	-25
O=C(CC(=O)NCc1cccnc1)NCc1cccnc1	17	-8	111*	8
COc1ccccc1N1CCN(Cc2nc3ccsc3c(=O)[nH]2)CC1	8	17	126*	-17
CC1CCN(C(=O)COC(=O)c2cc([N+](=O)[O-])ccc2N2CCOCC2)CC1	17	8	x	-8
COc1ccc(C#Cc2cnc3c(c2)C(=O)N([C@@H](C)CO)C[C@@H](C)[C@@H](CN(C)CC2CC2)O3)cc1	x	x	7	x
CCCOc1cc(N(CC)CC)ccc1/C=C(/C#N)c1nc2ccc(C)cc2[nH]1	x	89*	-130	-89
O=C(C[C@@H]1C=C[C@@H](NC(=O)C2CCOCC2)[C@@H](CO)O1)NCC1CCCCC1	x	x	-5	x
Cn1cnc(S(=O)(=O)N[C@H]2C=C[C@H](CC(=O)Nc3ccccc3)O[C@H]2CO)c1	x	x	5	x
COc1ccc(C(=O)N2CCC(NC(=O)C(Cc3ccccc3OC)NC(C)=O)CC2)cc1 (configuration not stated)	3	x	5	x
NC(=O)N/N=C/c1sc(=O)n(-c2ccccc2)c1Cl	-5	-3	x	3
COc1ccc(-c2[nH]n(-c3ccc([N+](=O)[O-])cc3)c(=O)c2C=NCC2CCCO2)cc1 (configuration not stated)	-8	82*	x	-82
Cc1c(C(=O)Nc2ccc(F)c(F)c2)oc2ccc(S(=O)(=O)N3CCCCC3)cc12	-51	75*	-48	-75
Cc1ccc(NC(=O)CCc2c(C)nn(-c3ccc(N4CCOCC4)nn3)c2C)cc1C	7	79*	6	-79
COc1ccc(-c2ncc3ccccn23)cc1	3	x	99*	x
C[C@H]1CN([C@@H](C)CO)C(=O)c2cccc(NC(=O)Nc3ccc(F)cc3)c2O[C@H]1CN(C)C(=O)NC1CCCCC1	x	x	-33	x
CCOc1ccc(C(=O)C(CN2CCOCC2)c2ccccc2)cc1 (configuration not stated)	2	-2	92*	2
Oc1ccccc1/C=N/NC(=S)NC1CC2CC1C1C=CCC21 (configuration not stated)	0	85*	-15	-85
N#CCCCSc1nnc(CSc2nc3ccccc3s2)n1-c1ccccc1	-17	34	103*	-34
Cc1nc(-c2ccc(O)c(O)c2)cs1	67*	-24	-21	24
